A selection: hits, their analogues and other compounds. The true share with any hit is near 3.5%.
MrgX1 agonist = activates human MrgX1 receptor signaling | MrgX1-HEK293 cells, Fluo-4 calcium fluorescence, agonist mode; active compounds read high | Q96LB2 | B-score at 10 µM | 310,000 compounds, 0.44% hits;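 active = calcium response B-score plate-corrected fluorescence ratio at least 3 library SD, with starting fluorescence B-score inside 5 SD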
Target sequence (Q96LB2 whole entry, looked up): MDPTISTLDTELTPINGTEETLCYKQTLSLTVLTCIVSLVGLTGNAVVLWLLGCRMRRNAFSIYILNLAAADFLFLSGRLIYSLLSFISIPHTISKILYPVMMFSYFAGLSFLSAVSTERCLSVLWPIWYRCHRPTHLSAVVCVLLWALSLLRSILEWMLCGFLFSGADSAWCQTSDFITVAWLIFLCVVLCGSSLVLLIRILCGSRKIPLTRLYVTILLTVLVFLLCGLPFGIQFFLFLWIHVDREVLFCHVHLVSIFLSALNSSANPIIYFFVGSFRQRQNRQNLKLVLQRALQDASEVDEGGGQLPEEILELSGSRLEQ
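times = overnight plating, then 30 min 37 °C plus 30 min room-temperature dye loading | assay system = stable human MrgX1 HEK293 cell line | input = fifteen thousand cells per well | signal = kinetic calcium dye fluorescence, Fluo-4 NW | dosing = compound delivered in addition one of three | read-out = B-scored fluorescence response ratio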
MrgX1 PAM = human MrgX1 positive allosteric modulation, primary screen. MrgX1-HEK293, Fluo-4 calcium flux, FDSS; active compounds read high. Q96LB2. B-score at 10 µM. AID 588675. 310,000 compounds, 0.63% hits;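 active = plate-corrected calcium response at least 3 library SD above typical, normal starting fluorescence, not activating the receptor alone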;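 also: compound read alongside a low EC10 to EC30 dose of BAM8-22 agonist; peak minus trough fluorescence over baseline measured at the second addition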
RGS4 inh = human RGS4 inhibition | P49798 | AID 463165 | 310,000 compounds, 0.45% hits | B-score at 10 µM | HEK293 M3R/RGS4 inducible, Fluo-4 calcium flux; active compounds read high; triggered by carbachol at its EC20;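 active = B-score, a plate-corrected calcium signal, over three deviations above library mean, with baseline fluorescence within five deviations of library mean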;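 also: RGS4 expression induced by doxycycline in cells with stable M3 receptor; B-score is computed from the integrated fluorescence ratio over baseline after carbachol; higher B-score means a larger calcium signal and so more RGS4 inhibition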
Target sequence (P49798 whole entry, looked up): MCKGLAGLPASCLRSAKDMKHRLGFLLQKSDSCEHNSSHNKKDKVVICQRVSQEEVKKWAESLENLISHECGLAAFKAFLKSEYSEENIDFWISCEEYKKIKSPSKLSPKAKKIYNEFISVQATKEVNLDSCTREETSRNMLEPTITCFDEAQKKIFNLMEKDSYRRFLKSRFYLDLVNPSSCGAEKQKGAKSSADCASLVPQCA
MrgX1 antag = antagonists of human MrgX1 receptor; Q96LB2; MRGX1-HEK293 calcium flux, Fluo-4, BAM8-22 antagonism; active compounds read low; B-score at 10 µM; 310,000 compounds, 1.3% hits;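 active = calcium-response B-score plate-corrected more than 3 library SD below zero, starting fluorescence within 5 deviations, no agonist response on first addition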;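 also: peak minus trough fluorescence over baseline after final BAM8-22 challenge near maximal dose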
RGS4 act = potentiators or activators of RGS4. HEK293 M3R/inducible RGS4, carbachol calcium flux Fluo4; active compounds read low. B-score at 10 µM. 310,000 compounds, 0.92% hits. AID 463111;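 active = B-score of the integrated calcium signal more than 4 SD below the library mean, with starting fluorescence not abnormally high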;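 also: negative B-score means reduced calcium response which marks RGS4 activation or potentiation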
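Detection: kinetic calcium fluorescence imaging with Fluo4-AM dye, 2 µM / Material: HEK293 cells with stable M3R and inducible RGS4 / Schedule: recording 10 s baseline at 1 Hz, 100 s post-agonist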
MrgX1 ag confirm = confirmation of human MrgX1 receptor agonists. shares compounds with MrgX1 agonist. MrgX1-HEK293, Fluo-4 calcium fluorescence, FDSS. activation, % at 10 µM. 600 compounds, 78% hits;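 active = calcium signal rise, corrected for plate position, at least 3 library SD high, with starting brightness within 5 such deviations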; also: reference of the scale not given here
HEK293 Ca flux = counter-screen for MrgX1 antagonists: effect in parental HEK293 cells. fluorescence ratio F(max-min)/F0 at 10 µM. AID 624111. shares compounds with MrgX1 antag. Fluo-4 calcium fluorescence, FDSS. 4,000 compounds, 2% hits;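 active = duplicate-averaged calcium fluorescence ratio at least three times the standard deviation of buffer wells, a nonspecific response in parental cells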
HEK293 Ca counter = counter-screen for MrgX1 allosteric activators: effect in parental HEK293 cells. shares compounds with MrgX1 antag. parental HEK293 calcium flux, Fluo-4 fluorescence ratio; active compounds read high. fluorescence ratio F(max-min)/F0 at 10 µM. 4,000 compounds, 0.4% hits;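 active = calcium fluorescence ratio, averaged over duplicates, at least 3 SD of the buffer-well ratio, meaning a nonspecific response in receptor-free cells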;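 also: untransfected parental HEK293 lacking MrgX1 used as counterscreen for MrgX1 allosteric activators; fluorescence change taken during the second addition on a kinetic imager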
HEK293 Ca cntr2 = activity in parental HEK293 cells lacking MrgX1 receptor | 4,000 compounds, 8.7% hits | Fluo-4 calcium fluorescence (FDSS); active compounds read high | fluorescence ratio F(max-min)/F0 at 10 µM | shares compounds with MrgX1 antag;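 active = calcium fluorescence ratio at least three times the spread of buffer wells, meaning a non-specific response in parental cells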
* marks the source's active call; other numbers are inactive results; i = inactive; · = no result given.

SMILES	MrgX1 agonist	MrgX1 PAM	RGS4 inh	MrgX1 antag	RGS4 act	MrgX1 ag confirm	HEK293 Ca flux	HEK293 Ca counter	HEK293 Ca cntr2
CCOC(=O)Cc1csc(NC(=O)c2ccc(Cl)s2)n1	31*	i	i	i	i	112%*	i	i	i
COc1ccc(S(=O)(=O)Nc2cccc(C)n2)c2ccccc12	i	i	i	i	i	·	·	·	·
CCCOc1ccc(C(=O)NNC(=S)NC(=O)c2ccccc2)cc1	91*	i	i	i	-8.4*	663%*	i	i	128*
COc1ccccc1OCCOc1ccc(/C=C2\C(=N)N3N=C(S(C)(=O)=O)SC3=NC2=O)cc1	i	i	i	i	i	·	·	·	·
NC1=NC2=C(CCCC2)C2(CCCCC2)S1	32*	i	i	i	i	160%*	i	i	i
N=C(N)SCc1ccc(Cl)cc1Cl	39*	i	i	i	i	219%*	i	i	i
COc1cccc(NC(=O)COc2ccc(C)cc2)c1	i	i	·	i	·	·	·	·	·
N#CSCC(=O)c1cccc2ccccc12	27*	i	·	i	·	230%*	i	i	i
CCN(c1nc(N)c(C(=O)N=C(N)N)nc1Cl)C(C)C	36*	i	i	i	i	233%*	i	i	i
COc1ccc2cc(CN(CCc3ccccc3)Cc3nnnn3Cc3ccco3)c(=O)[nH]c2c1	i	i	i	i	i	·	·	·	·
COc1cc2ncnc(NCc3ccc(Cl)cc3)c2cc1OC	33*	i	i	i	i	136%*	i	i	i
CCOC(=O)N1CCN(c2nc(-c3ccc(OC)cc3)no2)CC1	74*	i	i	i	i	i	i	i	i
Cc1cc2cc(CNC(=S)Nc3ccc(OC(F)(F)F)cc3)ccc2[nH]1	i	i	i	i	i	·	·	·	·
COC(=O)/C=c1/s/c(=C(/C#N)C(=O)N2CCCCC2)n(-c2ccccc2)c1=O	i	i	i	i	i	·	·	·	·
CN(C)S(=O)(=O)n1cc(/C=C(\NC(=O)c2ccccc2Cl)C(=O)N2CCOCC2)c2ccccc21	i	i	i	i	i	·	·	·	·
O=C(Nc1ccc(N2CCOCC2)cc1)C1(c2ccc(Cl)cc2)CCC1	i	i	i	i	i	·	·	·	·
Cc1ccc(S(=O)(=O)N2CCN(c3cccc(C)c3)CC2)cc1	i	i	i	i	i	·	·	·	·
Cc1c(OCC(=O)NCC2CCC(C(=O)O)CC2)ccc2c(-c3ccccc3)cc(=O)oc12 (stereo not drawn)	i	i	i	i	i	·	·	·	·
CCN(CC)S(=O)(=O)c1cccc(NC(=O)CC2CCCC2)c1	i	i	i	i	i	·	·	·	·
C/C(=N\Nc1ncnc2sc(C)c(C)c12)c1ccccn1	72*	i	i	i	i	499%*	0.46*	i	101*
O=S(=O)(Nc1cccc(-c2ccc3nncn3n2)c1)c1cc(F)ccc1F	45*	i	i	i	i	204%*	i	i	i
CCOC(=O)CSc1[nH]c2cc(OC)ccc2c1[N+](=O)[O-]	i	i	i	i	i	·	·	·	·
Cc1ccc(S(=O)(=O)NCC(C)n2nc(C)nc2C)cc1 (stereo not drawn)	i	i	i	i	i	·	·	·	·
COc1cccc(CNC(=O)CCC2CCCN(c3cc(C)nc(N)n3)C2)c1 (stereo not drawn)	30*	i	i	i	i	i	i	i	i
CCNc1nc(NC(C)C)nc(N(C#N)Cc2ccccc2)n1	42*	i	i	i	i	185%*	i	i	i
SMILES	MrgX1 agonist	MrgX1 PAM	RGS4 inh	MrgX1 antag	RGS4 act	MrgX1 ag confirm	HEK293 Ca flux	HEK293 Ca counter	HEK293 Ca cntr2
Cc1c2cnn(CC(=O)N3CCN(c4ncccn4)CC3)c(=O)c2c(C)n1Cc1ccc(F)cc1	i	i	i	i	i	·	·	·	·
CS(=O)(=O)Nc1ccc(C(=O)Nc2ccc3ccccc3c2)cc1	i	i	i	i	i	·	·	·	·
O=C(COc1ccc(Cl)cc1)NNC(=S)NCc1ccccc1	i	i	i	i	i	·	·	·	·
COc1cccc(-c2cc(C(=O)NCCCn3ccnc3)no2)c1	i	i	i	i	i	·	·	·	·
COc1ccccc1-c1ccc(/C=C2\C=CC(=O)O2)o1	91*	i	i	i	i	i	0.2*	i	i
O=C(CN1C(=O)CSc2ncccc21)Nc1ccccc1F	i	i	i	i	i	·	·	·	·
O=C(COC(=O)[C@H](Cc1ccccc1)NC(=O)c1cccs1)NC1CCCCC1	30*	i	i	i	i	195%*	i	i	46*
CCC(C)n1c(=N)c(C#N)cc2c(=O)n3ccccc3nc21 (stereo not drawn)	26*	i	i	i	i	i	i	i	i
O=C(CNCC1(N2CCOCC2)CCCCC1)Nc1ccc(Cl)cc1	74*	i	i	i	i	i	i	i	i
Cc1nn(C)c(C)c1CN(Cc1nc(-c2ccc(F)cc2F)oc1C)C1CC1	56*	i	i	i	i	254%*	i	i	49*
CN(C)C(=O)COc1ccc(Oc2ccccc2)cc1	i	i	i	i	i	·	·	·	·
Nc1ccc(-c2cnc3ccccc3n2)cc1	28*	i	i	i	i	87%*	i	i	i
O=C1NC(Nc2ccccn2)(C(F)(F)F)C(=O)N1c1ccc(F)cc1 (stereo not drawn)	32*	i	i	i	i	207%*	i	i	54*
COc1ccc(C(=O)NC(=S)NNC(=O)[C@H]2C[C@@H]2c2ccccc2)cc1OC	67*	i	i	i	i	378%*	i	i	72*
COc1ccc(NC(=O)C2=C(C)Nc3ncnn3C2c2ccccc2C(F)(F)F)c(OC)c1 (stereo not drawn)	i	i	·	i	·	·	·	·	·
CCOC(=O)c1cnn2c(C)cc(-c3ccc(F)cc3)nc12	26*	i	i	i	i	i	i	i	i
O=C(Nc1ccccc1Cl)C1C2CCC3C(CCC21)C3(Cl)Cl (stereo not drawn)	i	i	i	i	i	·	·	·	·
